How the values were obtained:
[1] = biological target: T1, Sodium-dependent dopamine transporter (Rattus norvegicus, UniProt P23977); experiment: Inhibitory potency against dopamine (DA) transporter using [3H]WIN-35428 (WIN-) binding assay.
[2] = biological target: Norepinephrine transporter (Rattus norvegicus, UniProt Q9WTR4); experiment: Selectivity for the norepinephrine transporter using [3H]nisoxetine binding assay
Method in brief: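 Norepinephrine transporter binding used 8 mg frontal cortex from male Sprague–Dawley rats with 0.5 nM [3H]nisoxetine. Incubated 60 min. Nonspecific binding defined with 1 μM desipramine. Ice-cold washes through PEI-soaked GF/B filters.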

[3] = biological target: T1, Sodium-dependent dopamine transporter; experiment: Inhibitory potency against [3H]DA uptake […]
Method in brief: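 Rat striatal S1 fraction (CO2-anesthetized rats) diluted in Krebs-phosphate buffer (pH 7.4, O2/CO2-equilibrated, with pargyline and ascorbate). Preincubated with drug 10 min at 37 °C, then [3H]DA for 2.0 min. Nonspecific uptake measured at 0 °C. Stopped with chilled buffer and GF/C filtration, then scintillation counting. IC50 from usually five concentrations, each in duplicate.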

[4] = biological target: Sodium-dependent serotonin transporter (Rattus norvegicus, UniProt P31652); experiment: Selectivity for the Serotonin transporter using [3H]paroxetine binding assay
Method in brief: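 Serotonin transporter binding used 1.5 mg hindbrain from male Sprague–Dawley rats with 0.2 nM [3H]paroxetine. Buffer was 50 mM Tris, 120 mM NaCl, 0.5 mM KCl, pH 7.4. Incubated 90 min at room temperature. Nonspecific binding defined with 1 μM citalopram. Ice-cold washes through PEI-soaked GF/B filters.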

[5] = biological target: Monoamine transporters; Norepininephrine & dopamine (Rattus norvegicus) (UniProt P23977+Q9WTR4); experiment: Ratio of IC50 of NE (norepinephrine transporter) to IC50 of DA (dopamine transporter); assay type: protein assay
[6] = biological target: Monoamine transporters; serotonin & dopamine (Rattus norvegicus) (UniProt P31652+P23977); experiment: Ratio of IC50 of 5-HT (serotonin transporter) to IC50 of DA (dopamine transporter); assay type: protein assay
Sequence of Monoamine transporters; serotonin & dopamine (Rattus norvegicus) (P23977 whole entry, looked up): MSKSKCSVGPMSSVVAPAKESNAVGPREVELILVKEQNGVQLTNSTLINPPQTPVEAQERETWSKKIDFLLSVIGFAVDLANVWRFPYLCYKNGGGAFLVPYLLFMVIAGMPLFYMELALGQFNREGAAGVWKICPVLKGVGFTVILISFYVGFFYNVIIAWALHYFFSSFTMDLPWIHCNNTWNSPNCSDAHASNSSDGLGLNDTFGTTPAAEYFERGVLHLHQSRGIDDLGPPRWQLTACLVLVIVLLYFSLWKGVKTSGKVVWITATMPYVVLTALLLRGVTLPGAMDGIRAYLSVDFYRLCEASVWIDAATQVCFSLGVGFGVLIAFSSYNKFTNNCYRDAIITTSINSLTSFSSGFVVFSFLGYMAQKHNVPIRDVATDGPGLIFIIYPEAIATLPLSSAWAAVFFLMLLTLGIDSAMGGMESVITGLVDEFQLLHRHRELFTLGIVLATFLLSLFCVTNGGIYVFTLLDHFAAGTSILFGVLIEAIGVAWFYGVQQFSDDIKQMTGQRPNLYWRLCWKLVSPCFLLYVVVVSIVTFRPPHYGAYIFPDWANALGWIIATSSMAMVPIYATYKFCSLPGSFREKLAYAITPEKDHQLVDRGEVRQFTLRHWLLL
Sequence of Monoamine transporters; serotonin & dopamine (Rattus norvegicus) (P31652 whole entry, looked up): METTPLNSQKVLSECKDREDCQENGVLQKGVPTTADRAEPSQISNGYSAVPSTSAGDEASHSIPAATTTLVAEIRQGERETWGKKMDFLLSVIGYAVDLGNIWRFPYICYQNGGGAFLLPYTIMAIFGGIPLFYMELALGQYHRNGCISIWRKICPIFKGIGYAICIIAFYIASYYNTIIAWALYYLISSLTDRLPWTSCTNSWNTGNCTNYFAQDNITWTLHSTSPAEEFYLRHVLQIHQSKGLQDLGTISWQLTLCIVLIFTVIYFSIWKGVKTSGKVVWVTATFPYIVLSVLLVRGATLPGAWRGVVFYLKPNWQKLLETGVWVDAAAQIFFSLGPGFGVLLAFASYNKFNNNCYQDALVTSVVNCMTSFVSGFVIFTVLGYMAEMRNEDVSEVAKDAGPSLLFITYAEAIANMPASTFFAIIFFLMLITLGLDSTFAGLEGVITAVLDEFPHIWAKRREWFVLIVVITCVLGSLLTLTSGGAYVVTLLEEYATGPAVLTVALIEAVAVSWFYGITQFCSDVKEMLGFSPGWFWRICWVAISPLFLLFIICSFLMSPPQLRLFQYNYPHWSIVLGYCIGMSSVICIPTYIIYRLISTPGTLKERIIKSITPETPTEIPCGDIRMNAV

T1 sequence (P23977 whole entry): as the sequence (P23977 whole entry, looked up) above
Sequence of Sodium-dependent serotonin transporter (P31652 whole entry): as the sequence (P31652 whole entry, looked up) above
Sequence of Norepinephrine transporter (Q9WTR4 whole entry): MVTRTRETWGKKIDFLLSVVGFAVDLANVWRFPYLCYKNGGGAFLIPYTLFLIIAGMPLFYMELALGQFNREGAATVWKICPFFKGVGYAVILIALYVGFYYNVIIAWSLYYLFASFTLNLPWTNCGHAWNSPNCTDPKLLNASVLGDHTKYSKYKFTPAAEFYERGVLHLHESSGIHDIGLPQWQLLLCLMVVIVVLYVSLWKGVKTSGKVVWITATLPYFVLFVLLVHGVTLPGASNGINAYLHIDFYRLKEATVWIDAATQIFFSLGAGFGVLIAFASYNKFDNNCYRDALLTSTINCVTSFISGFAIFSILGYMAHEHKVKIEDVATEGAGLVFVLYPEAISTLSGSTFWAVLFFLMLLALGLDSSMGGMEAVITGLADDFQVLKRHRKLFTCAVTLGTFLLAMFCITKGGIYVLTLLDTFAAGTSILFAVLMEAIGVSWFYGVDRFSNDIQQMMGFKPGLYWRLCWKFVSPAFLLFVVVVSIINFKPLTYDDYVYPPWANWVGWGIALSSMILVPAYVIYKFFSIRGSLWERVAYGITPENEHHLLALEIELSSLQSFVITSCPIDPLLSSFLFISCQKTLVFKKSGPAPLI

## CN(C)C1C2CCC(CC2OC(=O)c2ccccc2)C1c1ccccc1 (stereo in doubt; 19) [listing 1 of 2 here]
[1]
  IC50: 2.27 µM
[2]
  IC50: 4.19 µM
[3]
  IC50: 8.24 µM
[4]
  IC50: 1.88 µM

## CN(C)C1C2CCC(CC2OC(=O)c2ccccc2)C1c1ccccc1 (stereo in doubt; 12) [listing 1 of 2 here]
[5]
  Ratio: 5.4
[6]
  Ratio: 41

## CN(C)C1C2CCC(CC2=O)C1c1ccccc1 (stereo in doubt; 13) [listing 1 of 2 here]
[5]
  Ratio: 1
[6]
  Ratio: 5.9

## CN(C)C1C2CCC(CC2=O)C1c1ccccc1 (stereo in doubt; 6) [listing 1 of 2 here]
[1]
  IC50: 4.01 µM
[2]
  IC50: 4.12 µM
[3]
  IC50: 9.14 µM
[4]
  IC50: 31.4 µM

## CN(C)C1C2CCC(CC2OC(=O)c2ccccc2)C1c1ccccc1 (stereo in doubt; 19) [listing 2 of 2 here]
[5]
  Ratio: 1.8
[6]
  Ratio: 0.83

## CC(=O)OC1CC2CCC1C(N(C)C)C2c1ccccc1 (stereo in doubt; 9) [listing 1 of 2 here]
[5]
  Ratio: 0.1
[6]
  Ratio: 0.46

## CC(=O)OC1CC2CCC1C(N(C)C)C2c1ccccc1 (stereo in doubt; 17) [listing 1 of 2 here]
[1]
  IC50: 45.6 µM
[2]
  IC50: 46.8 µM
[3]
  IC50: 75 µM
[4]
  IC50: 22.8 µM

## CC(=O)OC1CC2CCC1C(N(C)C)C2c1ccccc1 (stereo in doubt; 10) [listing 1 of 2 here]
[1]
  IC50: 12.2 µM
[2]
  IC50: 55.4 µM
[3]
  IC50: 25.8 µM
[4]
  IC50: 176 µM

## CC(=O)OC1CC2CCC1C(N(C)C)C2c1ccccc1 (stereo in doubt; 10) [listing 2 of 2 here]
[5]
  Ratio: 4.5
[6]
  Ratio: 14

## CN(C)C1C2CCC(CC2=O)C1c1ccccc1 (stereo in doubt; 6) [listing 2 of 2 here]
[5]
  Ratio: 1
[6]
  Ratio: 7.8

## CN(C)C1C2CCC(CC2=O)C1c1ccccc1 (stereo in doubt; 13) [listing 2 of 2 here]
[1]
  IC50: 10.3 µM
[2]
  IC50: 10.6 µM
[3]
  IC50: 24.7 µM
[4]
  IC50: 61.2 µM

## CN(C)C1C2CCC(CC2OC(=O)c2ccccc2)C1c1ccccc1 (stereo in doubt; 18) [listing 1 of 2 here]
[5]
  Ratio: 3.4
[6]
  Ratio: 0.35

## COC(=O)[C@H](c1ccccc1)[C@H]1CCCCN1 [DEXMETHYLPHENIDATE]
[2]
  IC50: 0.989 µM
[4]
  IC50: 224 µM

## CN(C)C1C2CCC(CC2O)C1c1ccccc1 (stereo in doubt; 15) [listing 1 of 2 here]
[1]
  IC50: 9.92 µM
[2]
  IC50: 34.4 µM
[3]
  IC50: 23 µM
[4]
  IC50: > 100 µM

## CC(=O)OC1CC2CCC1C(N(C)C)C2c1ccccc1 (stereo in doubt; 9) [listing 2 of 2 here]
[1]
  IC50: 5.33 µM
[2]
  IC50: 0.535 µM
[3]
  IC50: 4.93 µM
[4]
  IC50: 2.45 µM

## CC(=O)OC1CC2CCC1C(N(C)C)C2c1ccccc1 (stereo in doubt; 16) [listing 1 of 2 here]
[5]
  Ratio: 0.76
[6]
  Ratio: 0.35

## CN(C)C1C2CCC(CC2OC(=O)c2ccccc2)C1c1ccccc1 (stereo in doubt; 12) [listing 2 of 2 here]
[1]
  IC50: 0.27 µM
[2]
  IC50: 1.47 µM
[3]
  IC50: 0.687 µM
[4]
  IC50: 11.1 µM

## CN(C)CC1C2CCC(CC2)C1c1ccc(Cl)c(Cl)c1 (stereo not drawn)
[2]
  IC50: 0.096 µM
[4]
  IC50: 0.261 µM

## CN(C)C1C2CCC(CC2O)C1c1ccccc1 (stereo in doubt; 8) [listing 1 of 2 here]
[1]
  IC50: 2.04 µM
[2]
  IC50: 7.23 µM
[3]
  IC50: 2.81 µM
[4]
  IC50: 21.8 µM

## CN(C)C1C2CCC(CC2O)C1c1ccccc1 (stereo in doubt; 7) [listing 1 of 2 here]
[1]
  IC50: 1.77 µM
[2]
  IC50: 1.51 µM
[3]
  IC50: 4.45 µM
[4]
  IC50: 8.38 µM

## CC(=O)OC1CC2CCC1C(N(C)C)C2c1ccccc1 (stereo in doubt; 16) [listing 2 of 2 here]
[1]
  IC50: 13.6 µM
[2]
  IC50: 10.4 µM
[3]
  IC50: 16.3 µM
[4]
  IC50: 4.77 µM

## CN(C)C1C2CCC(CC2O)C1c1ccccc1 (stereo in doubt; 7) [listing 2 of 2 here]
[5]
  Ratio: 0.85
[6]
  Ratio: 4.7

## CN(C)C1C2CCC(CC2OC(=O)c2ccccc2)C1c1ccccc1 (stereo in doubt; 18) [listing 2 of 2 here]
[1]
  IC50: 2.2 µM
[2]
  IC50: 7.38 µM
[3]
  IC50: 4.84 µM
[4]
  IC50: 0.76 µM

## CN(C)C1C2CCC(CC2OC(=O)c2ccccc2)C1c1ccccc1 (stereo in doubt; 11) [listing 1 of 2 here]
[1]
  IC50: 0.358 µM
[2]
  IC50: 0.225 µM
[3]
  IC50: 0.372 µM
[4]
  IC50: 0.053 µM

## CN(C)C1C2CCC(CC2O)C1c1ccccc1 (stereo in doubt; 14) [listing 1 of 2 here]
[1]
  IC50: 7.04 µM
[2]
  IC50: 7.73 µM
[3]
  IC50: 10.9 µM
[4]
  IC50: 12.3 µM

## CN(C)C1C2CCC(CC2O)C1c1ccccc1 (stereo in doubt; 15) [listing 2 of 2 here]
[5]
  Ratio: 3.5
[6]
  Ratio: > 10

## CN(C)C1C2CCC(CC2O)C1c1ccccc1 (stereo in doubt; 8) [listing 2 of 2 here]
[5]
  Ratio: 3.5
[6]
  Ratio: 11

## CC(=O)OC1CC2CCC1C(N(C)C)C2c1ccccc1 (stereo in doubt; 17) [listing 2 of 2 here]
[5]
  Ratio: 1
[6]
  Ratio: 0.5

## CN(C)C1C2CCC(CC2O)C1c1ccccc1 (stereo in doubt; 14) [listing 2 of 2 here]
[5]
  Ratio: 1.1
[6]
  Ratio: 1.7

## CN(C)C1C2CCC(CC2OC(=O)c2ccccc2)C1c1ccccc1 (stereo in doubt; 11) [listing 2 of 2 here]
[5]
  Ratio: 0.65
[6]
  Ratio: 0.15

Reference: ChEMBL document CHEMBL1132481 (J Med Chem, 1999)
